# Assay results: ChEMBL document CHEMBL1143838, “Candida albicans and Candida dubliniensis respond differently to echinocandin antifungal agents in vitro” (2007)
# Experiments:
# Assay type in all cases: functional
# [1] = system: Candida dubliniensis; experiment: Antifungal activity against Candida dubliniensis B71507 after 24 hrs by CLSI M27-A test
# In short: (§1)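 Broth microdilution with echinocandins as aqueous doubling dilutions. Yeasts were grown overnight at 30°C in NGY and seeded at 10^3 yeasts/ml initial concentration in MOPS-buffered RPMI 1640, then incubated at 35°C for 24 h. The MIC was read visually as the lowest concentration giving a marked decrease in visible growth; paradoxical or trailing growth was noted.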
# [2] = system: Candida dubliniensis; experiment: Antifungal activity against Candida dubliniensis Leic875 after 24 hrs by CLSI M27-A test; in short: as §1
# [3] = system: Candida dubliniensis; experiment: Antifungal activity against Candida dubliniensis J931021 after 24 hrs by CLSI M27-A test; in short: as §1
# [4] = system: Candida albicans; experiment: Antifungal activity against Candida albicans NR4 after 24 hrs by EUCAST test
# In short: (§2)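 EUCAST broth microdilution with aqueous doubling dilutions of drug. Inoculum grown overnight at 30°C in NGY, then added to MOPS-buffered RPMI 1640 with 2% glucose at an initial 10^5 yeasts/ml. Incubated 35°C for 24 h. MICs taken from triplicate spectrophotometric dose-response data as 50% and 80% growth-reduction endpoints.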
# [5] = system: Candida dubliniensis; experiment: Antifungal activity against Candida dubliniensis B71507 after 24 hrs by EUCAST test
# In short: (§3)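 Yeasts were grown overnight at 30°C in NGY, then inoculated at 10^5 yeasts/ml initial concentration into MOPS-buffered RPMI 1640 with 2% glucose containing aqueous doubling dilutions of drug. Plates were held at 35°C for 24 h. MICs came from triplicate spectrophotometric dose-response data at 50% and 80% growth-reduction endpoints. Trailing meant a >100-fold gap between these endpoints; paradoxical meant regrowth ≥5% above the curve minimum.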
# [6] = system: Candida albicans; experiment: Antifungal activity against Candida albicans T32 after 24 hrs by EUCAST test; in short: as §2
# [7] = system: Candida dubliniensis; experiment: Antifungal activity against Candida dubliniensis Leic875 after 24 hrs by EUCAST test; in short: as §3
# [8] = system: Candida dubliniensis; experiment: Antifungal activity against Candida dubliniensis AMCC after 24 hrs by CLSI M27-A test
# In short: (§4)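 CLSI M27-A broth microdilution with aqueous doubling dilutions of drug. Inoculum grown overnight at 30°C in NGY medium, then added to MOPS-buffered RPMI 1640 at an initial 10^3 yeasts/ml. Incubated 35°C for 24 h. MIC read visually as the lowest concentration giving a marked decrease in visible growth; paradoxical or trailing growth noted.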
# [9] = system: Candida albicans; experiment: Antifungal activity against Candida albicans T28 after 24 hrs by CLSI M27-A test; in short: as §4
# [10] = system: Candida dubliniensis; experiment: Antifungal activity against Candida dubliniensis IK after 24 hrs by CLSI M27-A test; in short: as §1
# [11] = system: Candida albicans; experiment: Antifungal activity against Candida albicans Y109 after 24 hrs by CLSI M27-A test; in short: as §4
# [12] = system: Candida albicans; experiment: Antifungal activity against Candida albicans NR2 after 24 hrs by CLSI M27-A test; in short: as §4
# [13] = system: Candida dubliniensis; experiment: Antifungal activity against Candida dubliniensis FS after 24 hrs by EUCAST test; in short: as §3
# [14] = system: Candida dubliniensis; experiment: Antifungal activity against Candida dubliniensis SCS65875C after 24 hrs by CLSI M27-A test; in short: as §1
# [15] = system: Candida albicans; experiment: Antifungal activity against Candida albicans JIMS146204 after 24 hrs by CLSI M27-A test; in short: as §4
# [16] = system: Candida dubliniensis; experiment: Antifungal activity against Candida dubliniensis 910Aa after 24 hrs by EUCAST test; in short: as §2
# [17] = system: Candida dubliniensis; experiment: Antifungal activity against Candida dubliniensis 75/043 after 24 hrs by CLSI M27-A test; in short: as §4
# [18] = system: Candida dubliniensis; experiment: Antifungal activity against Candida dubliniensis 81/060 after 24 hrs by EUCAST test; in short: as §2
# [19] = system: Candida dubliniensis; experiment: Antifungal activity against Candida dubliniensis ST after 24 hrs by EUCAST test; in short: as §3
# [20] = system: Candida albicans; experiment: Antifungal activity against Candida albicans SC5314 after 24 hrs by CLSI M27-A test; details: SC5314, 24 h; in short: as §4
# [21] = system: Candida parapsilosis; experiment: Antifungal activity against Candida parapsilosis ATCC 22019 after 24 hrs by EUCAST test; details: Lodderomyces parapsilosis, ATCC 22019, 24 h; in short: as §3
# [22] = system: Candida albicans; experiment: Antifungal activity against Candida albicans JIMS132203 after 24 hrs by EUCAST test; in short: as §2
# [23] = system: Candida albicans; experiment: Antifungal activity against Candida albicans T25 after 24 hrs by EUCAST test; in short: as §2
# [24] = system: Candida dubliniensis; experiment: Antifungal activity against Candida dubliniensis SCS59662 after 24 hrs by EUCAST test; in short: as §3
# [25] = system: Candida albicans; experiment: Antifungal activity against Candida albicans B06-341 after 24 hrs by EUCAST test; in short: as §2
# [26] = system: Candida dubliniensis; experiment: Antifungal activity against Candida dubliniensis ST after 24 hrs by CLSI M27-A test; in short: as §1
# [27] = system: Candida dubliniensis; experiment: Antifungal activity against Candida dubliniensis SCS17154969-2 after 24 hrs by CLSI M27-A test; in short: as §1
# [28] = system: Candida dubliniensis; experiment: Antifungal activity against Candida dubliniensis AMCC after 24 hrs by EUCAST test; in short: as §2
# [29] = system: Candida dubliniensis; experiment: Antifungal activity against Candida dubliniensis J930936 after 24 hrs by EUCAST test; in short: as §3
# [30] = system: Candida albicans; experiment: Antifungal activity against Candida albicans NCPF6525 after 24 hrs by EUCAST test; in short: as §2
# [31] = system: Candida albicans; experiment: Antifungal activity against Candida albicans NCPF6525 after 24 hrs by CLSI M27-A test; in short: as §4
# [32] = system: Candida albicans; experiment: Antifungal activity against Candida albicans NR2 after 24 hrs by EUCAST test; in short: as §2
# [33] = system: Candida dubliniensis; experiment: Antifungal activity against Candida dubliniensis Leic952 after 24 hrs by CLSI M27-A test; in short: as §1
# [34] = system: Candida dubliniensis; experiment: Antifungal activity against Candida dubliniensis FS after 24 hrs by CLSI M27-A test; in short: as §1
# [35] = system: Candida albicans; experiment: Antifungal activity against Candida albicans JIMS132203 after 24 hrs by CLSI M27-A test; in short: as §4
# [36] = system: Candida albicans; experiment: Antifungal activity against Candida albicans Y109 after 24 hrs by EUCAST test; in short: as §2
# [37] = system: Candida albicans; experiment: Antifungal activity against Candida albicans CAI4RI after 24 hrs by EUCAST test; in short: as §2
# [38] = system: Candida dubliniensis; experiment: Antifungal activity against Candida dubliniensis 90/033 after 24 hrs by EUCAST test; in short: as §2
# [39] = system: Candida dubliniensis; experiment: Antifungal activity against Candida dubliniensis Leic952 after 24 hrs by EUCAST test; in short: as §3
# [40] = system: Candida albicans; experiment: Antifungal activity against Candida albicans JIMS101103 after 24 hrs by EUCAST test; in short: as §2
# [41] = system: Candida dubliniensis; experiment: Antifungal activity against Candida dubliniensis KR after 24 hrs by EUCAST test; in short: as §3
# [42] = system: Candida albicans; experiment: Antifungal activity against Candida albicans NR3 after 24 hrs by CLSI M27-A test; in short: as §4
# [43] = system: Candida albicans; experiment: Antifungal activity against Candida albicans NR3 after 24 hrs by EUCAST test; in short: as §2
# [44] = system: Candida albicans; experiment: Antifungal activity against Candida albicans SCS68858 after 24 hrs by CLSI M27-A test; in short: as §4
# [45] = system: Candida dubliniensis; experiment: Antifungal activity against Candida dubliniensis IK after 24 hrs by EUCAST test; in short: as §3
# [46] = system: Candida albicans; experiment: Antifungal activity against Candida albicans SCS68858 after 24 hrs by EUCAST test; in short: as §2
# [47] = system: Candida dubliniensis; experiment: Antifungal activity against Candida dubliniensis 75/043 after 24 hrs by EUCAST test; in short: as §2
# [48] = system: Candida dubliniensis; experiment: Antifungal activity against Candida dubliniensis SCS17154969-1 after 24 hrs by CLSI M27-A test; in short: as §1
structure (smiles),measurement,setting,value
CC[C@H](C)C[C@H](C)CCCCCCCCC(=O)N[C@H]1C[C@@H](O)[C@@H](NCCN)NC(=O)[C@@H]2[C@@H](O)CCN2C(=O)[C@H]([C@H](O)CCN)NC(=O)[C@H]([C@H](O)[C@@H](O)c2ccc(O)cc2)NC(=O)[C@@H]2C[C@@H](O)CN2C(=O)[C@H]([C@@H](C)O)NC1=O [CASPOFUNGIN],MIC50,[1],0.5 µg/mL
same,MIC50,[2],0.5 µg/mL
same,MIC50,[3],0.5 µg/mL
same,MIC50,[4],2 µg/mL
same,MIC50,[5],8 µg/mL
same,MIC50,[6],0.13 µg/mL
same,MIC50,[7],0.25 µg/mL
same,MIC50,[8],0.5 µg/mL
same,MIC50,[9],0.25 µg/mL
same,MIC50,[10],0.5 µg/mL
same,MIC50,[11],4 µg/mL
same,MIC50,[12],4 µg/mL
same,MIC50,[13],16 µg/mL
same,MIC50,[14],0.5 µg/mL
same,MIC50,[15],0.5 µg/mL
same,MIC50,[16],0.25 µg/mL
same,MIC50,[17],0.25 µg/mL
same,MIC50,[18],0.25 µg/mL
same,MIC50,[19],0.5 µg/mL
same,MIC50,[20],0.5 µg/mL
same,MIC50,[21],1 µg/mL
same,MIC50,[22],0.25 µg/mL
same,MIC50,[23],8 µg/mL
same,MIC50,[24],0.5 µg/mL
same,MIC50,[25],0.5 µg/mL
same,MIC50,[26],0.5 µg/mL
same,MIC50,[27],0.5 µg/mL
same,MIC50,[28],0.25 µg/mL
same,MIC50,[29],0.25 µg/mL
same,MIC50,[30],1 µg/mL
same,MIC50,[31],0.13 µg/mL
same,MIC50,[32],4 µg/mL
same,MIC50,[33],0.5 µg/mL
same,MIC50,[34],0.5 µg/mL
same,MIC50,[35],0.5 µg/mL
same,MIC50,[36],2 µg/mL
same,MIC50,[37],4 µg/mL
same,MIC50,[38],16 µg/mL
same,MIC50,[39],0.25 µg/mL
same,MIC50,[40],0.25 µg/mL
same,MIC50,[41],0.25 µg/mL
same,MIC50,[42],8 µg/mL
same,MIC50,[43],4 µg/mL
same,MIC50,[44],0.5 µg/mL
same,MIC50,[45],0.25 µg/mL
same,MIC50,[46],0.25 µg/mL
same,MIC50,[47],0.25 µg/mL
same,MIC50,[48],0.5 µg/mL
